Data on 49 compounds can be found in ChEMBL document CHEMBL1150253, “Synthesis and anti-platelet evaluation of 2-benzoylaminobenzoate analogs” (Bioorg Med Chem, 2008).

pIC50: −log10 of the molar value. A value given as a limit tells only on which side of the number the result lay.

Holding throughout (conditions): 0.05 h
Assay [1] relates to Blood. Description: Inhibition of thrombin-induced platelet aggregation in human blood after 3 mins by turbidimetric assay.
Assay [2] deals with Blood. The assay is described as follows: Inhibition of arachidonic acid-induced platelet aggregation in human blood after 3 mins by turbidimetric assay. It is filed as functional, tissue-based. Summed up: (§1)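 Washed human platelets were prepared from ACD-anticoagulated blood of healthy volunteers who had taken no drugs for two weeks. They were resuspended at 3 × 10⁸/ml in Tyrode's solution with Ca²⁺ 2 mM, glucose 11.1 mM and BSA 3.5 mg/ml. Platelets were preincubated with DMSO (0.5%) or compound at 37 °C for 3 min, stirring at 1200 rpm. Inducers were arachidonic acid, collagen, U46619 or thrombin (0.1 U/ml). Aggregation was read by light transmission. IC50 is mean ± SEM, n = 3.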

The subject of assay [3] is Blood. The assay is described as follows: Inhibition of U46619-induced platelet aggregation in human blood after 3 mins by turbidimetric assay. The class given is functional, tissue-based. Summed up:
as §1

Assay [4] relates to Blood. Description: Inhibition of collagen-induced platelet aggregation in human blood after 3 mins by turbidimetric assay.

What is called pIC50 is the IC50 on a negative log10 scale, so that one unit is a factor of ten. Read a high pIC50 as a low IC50. For the compound `CCOC(=O)c1ccc(Cl)cc1NC(=O)c1ccccc1F`, the pIC50 in the assay with Blood [1] was less than 4.00; in the assay on Blood [2], 5.42; with Blood [3] it was less than 4.00; in the assay with Blood [4], 4.70.

For the compound `CCOC(=O)c1ccc(Cl)cc1NC(=O)c1ccccc1Br`, the pIC50 with Blood [1] was less than 4.00; in the assay on Blood [2], 5.44; in the assay on Blood [3], less than 4.00; in the assay with Blood [4], 4.86.

On to `CCOC(=O)c1ccc(Cl)cc1NC(=O)c1ccccc1C`, for which the negative logarithm of the IC50 (pIC50) is less than 4.00 in the assay on Blood [1], 5.31 in the assay with Blood [2], less than 4.00 in the assay with Blood [3] and 4.80 in the assay on Blood [4].

As for `CCCOC(=O)c1ccc(Cl)cc1NC(=O)c1ccccc1F`, the pIC50 with Blood [1] was less than 4.00; with Blood [2], 5.80; in the assay on Blood [3], less than 4.00; in the assay on Blood [4], 4.94.

With `CCCOC(=O)c1ccc(Cl)cc1NC(=O)c1ccccc1Br`, the pIC50 in the assay with Blood [1] is less than 4.00; with Blood [2], 5.46; in the assay on Blood [3] it was less than 4.00; in the assay on Blood [4] it was 5.02.

Turning to `CCOC(=O)c1ccc(Cl)cc1NC(=O)c1ccccc1OC`, the pIC50 with Blood [1] is less than 4.00; with Blood [2], 5.31; in the assay with Blood [3], less than 4.00; in the assay on Blood [4] it was 4.33.

Regarding `CCCOC(=O)c1ccc(Cl)cc1NC(=O)c1ccccc1OC`, the negative-log IC50 (pIC50) with Blood [1] is less than 4.00; in the assay with Blood [2], 4.63; in the assay with Blood [3], less than 4.00; in the assay on Blood [4], less than 4.00.

With `CCOC(=O)c1ccc(Cl)cc1NC(=O)c1ccccc1Cl`, the pIC50 in the assay on Blood [1] is less than 4.00; with Blood [2], 6.00; with Blood [3] it was less than 4.00; with Blood [4], 5.12.

In the case of `CCCOC(=O)c1ccc(Cl)cc1NC(=O)c1ccccc1C`, the pIC50 in the assay with Blood [1] is less than 4.00; in the assay with Blood [2], 5.66; with Blood [3], less than 4.00; with Blood [4], 5.08.

As for `CCCNC(=O)c1ccc(Cl)cc1NC(=O)c1ccccc1Cl`, the pIC50 in the assay on Blood [1] is less than 4.00; in the assay on Blood [2], 5.47; in the assay with Blood [3], less than 4.00; in the assay with Blood [4], 5.39.

As for `CCCNC(=O)c1ccc(Cl)cc1NC(=O)c1ccccc1OC`, the pIC50 is less than 4.00 with Blood [1], 5.22 with Blood [2], less than 4.00 in the assay with Blood [3] and 4.95 with Blood [4].

For the compound `CCOC(=O)c1ccc(F)cc1NC(=O)c1ccccc1C`, the negative-log IC50 (pIC50) in the assay on Blood [2] was 4.68; in the assay on Blood [4], 4.44.

`CCCOC(=O)c1ccc([N+](=O)[O-])cc1NC(=O)c1ccccc1OC`: the pIC50 with Blood [1], with Blood [2] and with Blood [4] was less than 4.00 in each case.

`CCCCOC(=O)c1ccc(Cl)cc1NC(=O)c1c(Cl)cccc1Cl`: the pIC50 in the assay on Blood [1], with Blood [2], with Blood [3] and in the assay with Blood [4] was less than 4.00 throughout.

For the compound `CC(C)OC(=O)c1ccc(Cl)cc1NC(=O)c1c(F)cccc1F`, the negative logarithm of the IC50 (pIC50) in the assay on Blood [1] was less than 4.00; in the assay on Blood [2], less than 4.00; with Blood [3], less than 4.00; in the assay with Blood [4], 4.54.

With `CCCCOC(=O)c1ccc(Cl)cc1NC(=O)c1ccccc1OC`, the negative-log IC50 (pIC50) with Blood [1], in the assay on Blood [2], in the assay on Blood [3] and in the assay on Blood [4] was less than 4.00 each time.

For the compound `CCCCOC(=O)c1ccc(Cl)cc1NC(=O)c1ccccc1F`, the pIC50 was less than 4.00 with Blood [1], 5.52 with Blood [2], less than 4.00 in the assay on Blood [3] and 4.49 with Blood [4].

Turning to `CCCCNC(=O)c1ccc(Cl)cc1NC(=O)c1c(F)cccc1F`, the negative logarithm of the IC50 (pIC50) was less than 4.00 in the assay on Blood [1], 5.46 with Blood [2], less than 4.00 with Blood [3] and 6.00 in the assay with Blood [4].

On to `CCCOC(=O)c1ccc(F)cc1NC(=O)c1ccccc1Cl`, for which the figures for the negative-log IC50 (pIC50) with Blood [1], in the assay with Blood [2] and in the assay on Blood [4] were less than 4.00, 5.80 and 5.03, respectively.

For the compound `CCCOC(=O)c1ccc(F)cc1NC(=O)c1ccccc1Br`, the values for the pIC50 in the assay with Blood [1], with Blood [2] and in the assay on Blood [4] were less than 4.00, 5.48 and 4.78, respectively.

As for `CCCOC(=O)c1ccc(F)cc1NC(=O)c1ccccc1C`, the pIC50 with Blood [1] is less than 4.00; in the assay on Blood [2], 5.70; with Blood [4], 4.60.

Take `CCCOC(=O)c1ccc(F)cc1NC(=O)c1ccccc1OC`: the results for the negative logarithm of the IC50 (pIC50) in the assay with Blood [1], in the assay on Blood [2] and with Blood [4] were less than 4.00, 4.50 and 4.48, respectively.

Take `CCOC(=O)c1ccc(Cl)cc1NC(=O)c1c(F)cccc1F`: the pIC50 in the assay on Blood [1] is less than 4.00; with Blood [2], 6.05; with Blood [3], less than 4.00.

Turning to `CC(C)OC(=O)c1ccc(Cl)cc1NC(=O)c1ccccc1F`, the pIC50 with Blood [1] was less than 4.00; with Blood [2], less than 4.00; in the assay with Blood [3], less than 4.00; with Blood [4], 4.44.

Consider `CC(C)OC(=O)c1ccc(Cl)cc1NC(=O)c1ccccc1Cl`, for which the pIC50 was less than 4.00 in the assay on Blood [1], 4.09 in the assay on Blood [2], less than 4.00 in the assay on Blood [3] and 5.07 in the assay on Blood [4].

With `CCCOC(=O)c1ccc(F)cc1NC(=O)c1ccccc1F`, the values for the negative logarithm of the IC50 (pIC50) in the assay on Blood [1], in the assay with Blood [2] and in the assay with Blood [4] were less than 4.00, 5.80 and 4.84, respectively.

As to `CCCCOC(=O)c1ccc(Cl)cc1NC(=O)c1c(F)cccc1F`, the pIC50 with Blood [1] was less than 4.00; in the assay with Blood [2] it was 5.82; with Blood [3], less than 4.00; in the assay with Blood [4], 4.66.

`CCCOC(=O)c1ccc(C)cc1NC(=O)c1ccccc1F`: the pIC50 was less than 4.00 with Blood [1], 6.05 with Blood [2] and 4.95 in the assay with Blood [4].

With `CCCOC(=O)c1ccc(C)cc1NC(=O)c1ccccc1Cl`, the negative logarithm of the IC50 (pIC50) in the assay with Blood [2] was 5.80; in the assay with Blood [4], 5.11.

On to `CCOC(=O)c1ccc(Cl)cc1NC(=O)c1c(Cl)cccc1Cl`, for which the negative-log IC50 (pIC50) was less than 4.00 with Blood [1], 4.17 in the assay with Blood [2], less than 4.00 in the assay on Blood [3] and 4.49 with Blood [4].

For `CCCOC(=O)c1ccc(Cl)cc1NC(=O)c1c(Cl)cccc1Cl`, the pIC50 in the assay with Blood [1] is less than 4.00; in the assay on Blood [2], 4.42; in the assay on Blood [3], less than 4.00; in the assay on Blood [4] it was 4.53.

Regarding `CCCNC(=O)c1ccc(Cl)cc1NC(=O)c1ccccc1Br`, the pIC50 with Blood [1] was less than 4.00; with Blood [2], 5.82; in the assay with Blood [3], less than 4.00; with Blood [4], 5.47.

For `CCCNC(=O)c1ccc(Cl)cc1NC(=O)c1ccccc1C`, the pIC50 was less than 4.00 in the assay with Blood [1], 5.08 with Blood [2], less than 4.00 in the assay on Blood [3] and 4.99 with Blood [4].

With `CCCCOC(=O)c1ccc(Cl)cc1NC(=O)c1ccccc1C`, the negative-log IC50 (pIC50) in the assay on Blood [1] is less than 4.00; in the assay with Blood [2] it was 5.33; in the assay on Blood [3], less than 4.00; with Blood [4], 4.12.

In the case of `CCCNC(=O)c1ccc(Cl)cc1NC(=O)c1c(F)cccc1F`, the pIC50 was less than 4.00 in the assay with Blood [1], 5.54 in the assay on Blood [2], less than 4.00 with Blood [3] and 6.00 in the assay with Blood [4].

Consider `CCCCNC(=O)c1ccc(Cl)cc1NC(=O)c1ccccc1F`, for which the negative logarithm of the IC50 (pIC50) was less than 4.00 with Blood [1], 5.46 in the assay with Blood [2], less than 4.00 with Blood [3] and 5.66 in the assay with Blood [4].

As to `CCCOC(=O)c1ccc([N+](=O)[O-])cc1NC(=O)c1ccccc1F`, the pIC50 with Blood [1] was less than 4.00; in the assay with Blood [2], 5.33; in the assay with Blood [4] it was 5.46.

As for `CCCOC(=O)c1ccc([N+](=O)[O-])cc1NC(=O)c1ccccc1Br`, the results for the pIC50 with Blood [1], with Blood [2] and in the assay on Blood [4] were less than 4.00, 5.60 and 5.31, respectively.

Take `CCCOC(=O)c1ccc([N+](=O)[O-])cc1NC(=O)c1ccccc1C`: the negative-log IC50 (pIC50) in the assay on Blood [1] was less than 4.00; in the assay with Blood [2], 5.33; with Blood [4] it was 5.10.

As for `CCCOC(=O)c1ccc(C)cc1NC(=O)c1ccccc1C`, the pIC50 in the assay with Blood [1] was less than 4.00; in the assay with Blood [2], 5.24; with Blood [4], 4.70.

As for `CCCOC(=O)c1ccc(C)cc1NC(=O)c1ccccc1OC`, the figures for the pIC50 in the assay on Blood [1], in the assay on Blood [2] and in the assay with Blood [4] were less than 4.00, 4.98 and 4.20, respectively.

Regarding `CCCOC(=O)c1ccc([N+](=O)[O-])cc1NC(=O)c1ccccc1Cl`, the pIC50 with Blood [1] was less than 4.00; in the assay on Blood [2] it was 5.70; in the assay on Blood [4] it was 5.54.

In the case of `CCCCOC(=O)c1ccc(Cl)cc1NC(=O)c1ccccc1Cl`, the pIC50 is less than 4.00 with Blood [1], 5.68 with Blood [2], less than 4.00 in the assay with Blood [3] and 4.71 with Blood [4].

`COC(=O)c1ccc(Cl)cc1NC(=O)c1c(Cl)cccc1Cl`: the negative-log IC50 (pIC50) with Blood [1] was less than 4.00; with Blood [2] it was 4.90; in the assay on Blood [3], less than 4.00; in the assay on Blood [4], 5.47.

Consider `CCCCOC(=O)c1ccc(Cl)cc1NC(=O)c1ccccc1Br`, for which the pIC50 is less than 4.00 in the assay with Blood [1], 5.15 in the assay on Blood [2], less than 4.00 with Blood [3] and 4.30 in the assay with Blood [4].

Take `CCOC(=O)c1ccc(F)cc1NC(=O)c1ccccc1Cl`: the pIC50 with Blood [2] was 5.39; in the assay on Blood [4] it was 4.96.

On to `CCCCNC(=O)c1ccc(Cl)cc1NC(=O)c1ccccc1Cl`, for which the pIC50 is less than 4.00 in the assay on Blood [1], 5.47 in the assay with Blood [2], less than 4.00 in the assay with Blood [3] and 5.96 with Blood [4].

On to `CCCNC(=O)c1ccc(Cl)cc1NC(=O)c1ccccc1F`, for which the pIC50 in the assay with Blood [1] is less than 4.00; in the assay with Blood [2], 5.72; in the assay with Blood [3], less than 4.00; in the assay on Blood [4], 5.06.

Take `CCCOC(=O)c1ccc(C)cc1NC(=O)c1ccccc1Br`: the negative logarithm of the IC50 (pIC50) in the assay on Blood [2] is 5.51; in the assay on Blood [4], 4.56.
